Reference: ChEMBL document CHEMBL3271990, “Ergot alkaloids. New ergolines as selective dopaminergic stimulants” (1978)
Activity calls are given as the source filed them. The rule behind the calls is not given here.

Columns and labels:
Rattus norvegicus [1] = test: Inhibition of serum prolactin in sc dosed rat after 4 hrs by RIA; format: functional
Procedure, shortened: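 Serum prolactin measured by RIA 4 h after sc dosing, expressed as NIH-RP. ED50 calculated from dose-response relationships.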

Rattus norvegicus [2] = test: Induction of turning toward intact side in OFA rat model with 6-OH-DA-induced unilateral degeneration of nigrostriatal tract at 1 mg/kg, ip; format: functional, organism-based; design: dose 1 mg/kg
Rattus norvegicus [3] = test: Inhibition of ovum implantation in sc dosed inseminated rat; format: functional
Procedure, shortened: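 Inseminated rats dosed sc. ED value for inhibition of ovum implantation.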

Rattus norvegicus [4] = test: Induction of stereotypy in OFA rat at 10 mg/kg, sc measured every 30 mins for 2 hrs followed by every 60 mins for 7 hrs; format: functional, organism-based; design: dose 10 mg/kg
Procedure, shortened: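 Male OFA rats (180-250 g), housed singly in cylinders with wire-netting floor, acclimatized 30 min before dosing. Behaviour observed every 30 min for 2 h, then every 60 min up to 7 h total. Stereotypy (sniffing, licking, biting) scored on Costall et al. scale; total score per rat over 0-7 h. Six rats per dose.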

Rattus norvegicus [5] = test: Induction of stereotypy in OFA rat at 30 mg/kg, ip measured every 30 mins for 2 hrs followed by every 60 mins for 7 hrs; format: functional, organism-based; design: dose 30 mg/kg
Procedure, shortened: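 Male OFA rats (180-250 g), each in its own cylinder with a wire-netting floor, acclimatized 30 min, then dosed. Observed every 30 min for 2 h, then every 60 min up to 7 h total. Six rats per dose. Sniffing, licking and biting scored with the Costall et al. system and summed as total activity per rat over 0-7 h.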

SMILES	ED50 (Rattus norvegicus [1]) [mg/kg]	Activity (Rattus norvegicus [2])	ED50 (Rattus norvegicus [3]) [mg/kg]	Activity (Rattus norvegicus [4])	Activity (Rattus norvegicus [5])
CN1C[C@H](CC#N)C[C@@H]2c3cccc4[nH]cc(c34)C[C@H]21	0.06	Active	1		
CN1CCc2cccc3c2[C@H]1Cc1ccc(O)c(O)c1-3				Active	
CN1C[C@@H](CC#N)C[C@H]2c3cccc4[nH]cc(c34)C[C@H]21		Active			Active
CC(C)C[C@H]1C(=O)N2CCC[C@H]2[C@]2(O)O[C@](NC(=O)[C@@H]3C=C4c5cccc6[nH]c(Br)c(c56)C[C@H]4N(C)C3)(C(C)C)C(=O)N12 [BROMOCRIPTINE]	0.007		0.75		Active
CN1C[C@@H](CC#N)C[C@@H]2c3cccc4[nH]cc(c34)C[C@H]21 [DELERGOTRILE]	0.06	Active	3		Active
CN1C[C@H](CC#N)C[C@@H]2c3cccc4[nH]c(Cl)c(c34)C[C@H]21 [LERGOTRILE]	0.08	Active	2		Active
CN1C[C@H](CSc2ccccn2)C=C2c3cccc4[nH]cc(c34)C[C@H]21 [TIOMERGINE]	1.47	Active	11.5		
